In assay [1] the test system is Osteoclast. The assay is described as follows: Inhibition of ICR mouse osteoclast differentiation at 0.1 ug/mL. It counts as functional. The method in brief: (§1)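 Co-culture of bone marrow cells (femora, 6-week-old ddY mice; 2.5×10^5 cells/cm²) with calvarial osteoblastic cells (newborn ICR mice, collagenase digestion; 4 × 10⁴ cells/cm²) in α-MEM/10% FBS with 1,25(OH)₂D₃ (1 × 10⁻⁸ M) and dexamethasone (1 × 10⁻⁷ M). DMSO stocks (2 mg/mL) were filter-sterilized and added at 0.1 or 1.0 μg/mL. Medium was changed every 2 days. On day 6, cells were formaldehyde-fixed and TRAP-stained. TRAP(+) multinucleated cells with >6–7 nuclei were counted. Results are % inhibition versus control, as mean ± SD of three replicates, with Student's t-test.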

Assay [2] deals with Osteoclast. The assay can be described thus: Inhibition of ICR mouse osteoclast differentiation at 1.0 ug/mL. The format is functional. The method in brief: as §1
Assay [3] relates to Osteoclast. The assay can be described thus: Induction of mouse osteoclast apoptosis. It counts as functional, cell-based.

Our source for the inhibition and IC50 values is ChEMBL document CHEMBL1141351, “Inhibitors of osteoclast differentiation from Cephalotaxus koreana” (J Nat Prod, 2007).

The term inhibition denotes the percentage by which the read-out fell short of the control. A lower inhibition goes with little suppression. `O=c1cc(-c2ccc(O)cc2)oc2c(O)c(O)cc(O[C@@H]3O[C@H](CO)[C@@H](O)[C@H](O)[C@H]3O)c12` had an inhibition at 0.1 µg/mL in the assay with Osteoclast [1] of 63%. Moreover, 1 µg/mL produced 86% inhibition with Osteoclast [2].

Compound `CC(=O)OC[C@H]1O[C@@H](Oc2c(-c3ccc(O)c(O)c3)oc3cc(O)cc(O)c3c2=O)[C@H](O)[C@@H](O)[C@@H]1O` gave an inhibition at 0.1 µg/mL with Osteoclast [1] of 51%. Also, in the assay with Osteoclast [2], testing at 1 µg/mL gave an inhibition of 65%.

In the assay on Osteoclast [1], `C[C@H]1O[C@@H](OC[C@H]2O[C@@H](Oc3c(-c4ccc(O)cc4)oc4cc(O)cc(O)c4c3=O)[C@H](O)[C@@H](O)[C@@H]2O)[C@@H](O)[C@@H](O)[C@@H]1O` displayed an inhibition at 0.1 µg/mL of 68%. The compound further showed an inhibition at 1 µg/mL with Osteoclast [2] of 85%.

The compound `COc1ccc(-c2oc3cc(O)cc(O)c3c(=O)c2O[C@@H]2O[C@H](CO[C@@H]3O[C@H](C)[C@@H](O)[C@H](O)[C@@H]3O)[C@@H](O)[C@H](O)[C@H]2O)cc1O` had an inhibition at 0.1 µg/mL in the assay on Osteoclast [1] of 40%. Besides, the inhibition at 1 µg/mL in the assay with Osteoclast [2] was 63%.

In the assay with Osteoclast [1], `O=c1cc(-c2ccc(O)cc2)oc2cc(O)cc(O)c12` [APIGENIN] registered an inhibition at 0.1 µg/mL of 45%. Further, 1 µg/mL produced 65% inhibition in the assay on Osteoclast [2].

In general, IC50 refers to the concentration needed to halve the response being measured. For `O=c1c(O)c(-c2ccc(O)cc2)oc2cc(O)cc(O)c12` [KAEMPFEROL], it took 1.6 µM to reach half-maximal inhibition with Osteoclast [3] (IC50). That is a single-digit micromolar value.

In the assay with Osteoclast [3], `O=c1c(O)c(-c2ccc(O)c(O)c2)oc2cc(O)cc(O)c12` [QUERCETIN] gave an IC50 of 5.3 µM.

In turn, `C[C@@H]1O[C@@H](Oc2c(-c3ccc(O)c(O)c3)oc3cc(O)cc(O)c3c2=O)[C@H](O)[C@H](O)[C@H]1O` [QUERCITRIN] displayed an inhibition at 0.1 µg/mL in the assay with Osteoclast [1] of 56%. Further, in the assay on Osteoclast [2], the inhibition at 1 µg/mL worked out at 67%.
